Results on two compounds are retold here after article PMC4238798 (Biochemistry, 2014).

Assay [1] addresses T1, RePC (Rhizobium etli pyruvate carboxylase) (Rhizobium etli, UniProt Q2K340).
T1 sequence (Q2K340 1-1154): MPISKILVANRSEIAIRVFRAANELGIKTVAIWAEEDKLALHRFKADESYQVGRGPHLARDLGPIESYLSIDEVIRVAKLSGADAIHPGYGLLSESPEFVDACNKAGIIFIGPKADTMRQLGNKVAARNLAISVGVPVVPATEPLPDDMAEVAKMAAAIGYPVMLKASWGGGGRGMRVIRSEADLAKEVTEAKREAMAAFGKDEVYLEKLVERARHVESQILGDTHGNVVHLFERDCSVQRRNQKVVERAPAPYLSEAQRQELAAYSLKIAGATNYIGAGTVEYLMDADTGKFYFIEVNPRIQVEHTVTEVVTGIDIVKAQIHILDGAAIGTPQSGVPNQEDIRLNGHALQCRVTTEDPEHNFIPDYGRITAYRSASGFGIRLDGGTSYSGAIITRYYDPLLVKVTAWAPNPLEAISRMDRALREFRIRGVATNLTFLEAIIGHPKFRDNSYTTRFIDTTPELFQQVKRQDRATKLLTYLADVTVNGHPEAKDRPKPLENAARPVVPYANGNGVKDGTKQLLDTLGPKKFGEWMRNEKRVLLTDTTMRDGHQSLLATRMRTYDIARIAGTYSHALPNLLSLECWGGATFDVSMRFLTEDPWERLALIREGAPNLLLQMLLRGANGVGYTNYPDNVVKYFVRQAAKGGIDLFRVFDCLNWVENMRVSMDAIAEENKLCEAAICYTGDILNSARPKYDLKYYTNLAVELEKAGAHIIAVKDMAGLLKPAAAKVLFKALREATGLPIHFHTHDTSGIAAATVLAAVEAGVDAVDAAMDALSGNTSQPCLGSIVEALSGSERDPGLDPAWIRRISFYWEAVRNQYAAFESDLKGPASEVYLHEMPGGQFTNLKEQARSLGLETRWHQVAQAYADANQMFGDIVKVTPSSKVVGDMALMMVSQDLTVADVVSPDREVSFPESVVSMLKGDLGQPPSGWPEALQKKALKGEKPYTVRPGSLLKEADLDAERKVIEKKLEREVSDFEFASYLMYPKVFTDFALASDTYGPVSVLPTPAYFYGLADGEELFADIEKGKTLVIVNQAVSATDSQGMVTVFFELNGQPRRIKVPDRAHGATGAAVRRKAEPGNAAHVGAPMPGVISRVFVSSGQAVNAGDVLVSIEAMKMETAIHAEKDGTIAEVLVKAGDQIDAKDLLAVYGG
Kind of assay: malate dehydrogenase-coupled pyruvate carboxylation assay, global fit. The format is biochemical.

Assay [2] concerns the target T1, RePC (Rhizobium etli pyruvate carboxylase). Put plainly: malate dehydrogenase-coupled pyruvate carboxylation assay. The format is biochemical. The procedure, abridged:
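N-terminally His-tagged R. etli enzyme, expressed in E. coli BL21(DE3). NADH oxidation followed, with oxaloacetate converted to malate by 5 units of malate dehydrogenase. Run at 30 °C in 0.1 M Tris-HCl pH 7.8 with 20 mM NaHCO3, 6 mM MgCl2, 1 mM MgATP, 0.2 mM NADH and 10 mM pyruvate. Activator varied 0–150 μM at 0–8 mM L-aspartate. kapp = initial velocity/enzymic biotin. Hill-equation nonlinear least-squares fit gives the activation constant.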

Molecules are shown by their SMILES.

The term Ki denotes the equilibrium dissociation constant of an inhibitor or competing ligand from its target. Low readings indicate tighter binding, high ones weaker binding. `N[C@@H](CC(=O)O)C(=O)O` [L-aspartate] registered a Ki in assay [1] of 1260 ± 80 µM.

A word on the EC50: it is the concentration that produces a half-maximal response. Low readings indicate higher potency in that assay, high ones lower potency in that assay. `CC(=O)SCCNC(=O)CCNC(=O)[C@H](O)C(C)(C)COP(=O)(O)OP(=O)(O)OC[C@H]1O[C@@H](n2cnc3c(N)ncnc32)[C@H](O)[C@@H]1OP(=O)(O)O` [acetyl-CoA] gave an EC50 in assay [2] of 7.3 ± 0.9 µM.
